ChEMBL document CHEMBL5257027 (Eur J Med Chem, 2016)

Legend:
[1] = system: HCT-15; assay: Cytotoxicity against human HCT-15 cells; format: functional; conditions: read-out: LC50 (the source's name)
In short: (§1)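 Run in the US NCI 58-cell-line screen covering nine cancer types (leukemia, NSCLC, colon, CNS, melanoma, ovarian, renal, prostate, breast). Five-dose mode gave GI50, TGI and LC50 values for each cell line. In the single-dose pre-screen, % inhibition was taken as 100 minus growth percentage.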

[2] = system: COLO 205; assay: Antiproliferative activity against human COLO 205 cells assessed as total growth inhibition; format: functional
In short: (§2)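 NCI five-dose testing across the 58-line panel gives GI50, TGI and LC50 for each line. Subpanel lines report mean GI50 for each of the nine cancer types.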

[3] = system: K562; assay: Antiproliferative activity against human K562 cells assessed as reduction in cell growth; format: functional; in short: as §2
[4] = system: K562; assay: Cytotoxicity against human k562 cells; format: functional; conditions: read-out: LC50 (the source's name); in short: as §1
[5] = system: Panel renal (Carcinoma cell lines); assay: Antiproliferative activity against human Panel renal (8 Carcinoma cell lines) assessed as reduction in mean cell growth; format: functional; in short: as §2
[6] = system: Panel melanoma (Carcinoma cell lines); assay: Antiproliferative activity against human Panel melanoma (9 Carcinoma cell lines) assessed as reduction in mean cell growth; format: functional; in short: as §2
[7] = system: NCI/ADR-RES; assay: Antiproliferative activity against human NCI/ADR-RES cells assessed as total growth inhibition; format: functional; in short: as §2
[8] = system: MDA-MB-468; assay: Cytotoxicity against human MDA-MB-468 cells; format: functional; conditions: read-out: LC50 (the source's name); in short: as §1
[9] = system: Panel leukemia (Carcinoma cell lines); assay: Antiproliferative activity against human Panel leukemia (5 Carcinoma cell lines) assessed as reduction in mean cell growth; format: functional; in short: as §2
[10] = system: SNB-75; assay: Antiproliferative activity against human SNB-75 cells assessed as reduction in cell growth; format: functional; in short: as §2
[11] = system: RXF 393; assay: Antiproliferative activity against human RXF 393 cells assessed as reduction in cell growth; format: functional; in short: as §2
[12] = system: HCT-15; assay: Antiproliferative activity against human HCT-15 cells assessed as total growth inhibition; format: functional; in short: as §2
[13] = system: COLO 205; assay: Antiproliferative activity against human COLO 205 cells assessed as reduction in cell growth; format: functional; in short: as §2
[14] = system: Panel prostate (Carcinoma cell lines); assay: Antiproliferative activity against human Panel prostate (2 Carcinoma cell lines) assessed as reduction in mean cell growth; format: functional; in short: as §2
[15] = system: MDA-MB-468; assay: Antiproliferative activity against human MDA-MB-468 cells assessed as reduction in cell growth; format: functional; in short: as §2
[16] = system: RXF 393; assay: Antiproliferative activity against human RXF 393 cells assessed as total growth inhibition; format: functional; in short: as §2
[17] = system: Panel CNS (Carcinoma cell lines); assay: Antiproliferative activity against human Panel CNS (6 Carcinoma cell lines) assessed as reduction in mean cell growth; format: functional; in short: as §2
[18] = system: PC-3; assay: Antiproliferative activity against human PC-3 cells assessed as reduction in cell growth; format: functional; in short: as §2
[19] = Antiproliferative activity against human Panel non-small cell lung cancer (8 Carcinoma cell lines) assessed as reduction in mean cell growth; format: functional; conditions: Non-small cell lung cancer cell line; in short: as §2
[20] = system: Panel colon (Carcinoma cell lines); assay: Antiproliferative activity against human Panel colon (7 Carcinoma cell lines) assessed as reduction in mean cell growth; format: functional; in short: as §2
[21] = system: Panel ovarian (Carcinoma cell lines); assay: Antiproliferative activity against human Panel ovarian (7 Carcinoma cell lines) assessed as reduction in mean cell growth; format: functional; in short: as §2
[22] = system: SNB-75; assay: Cytotoxicity against human SNB-75 cells; format: functional; conditions: read-out: LC50 (the source's name); in short: as §1
[23] = system: K562; assay: Antiproliferative activity against human K562 cells assessed as total growth inhibition; format: functional; in short: as §2
[24] = system: Panel breast (Carcinoma cell lines); assay: Antiproliferative activity against human Panel breast (6 Carcinoma cell lines) assessed as reduction in mean cell growth; format: functional; in short: as §2
[25] = system: Serine/threonine-protein kinase B-raf (Homo sapiens), P15056 [V600E]; assay: Inhibition of B-RAF V600E mutant (unknown origin) at 10 uM using […] as substrate incubated for 40 mins in presence of [gamma33P]ATP by scintillation counting based hotspot kinase assay relative to control
Chain of Serine/threonine-protein kinase B-raf (Homo sapiens), P15056 [V600E] (P15056 whole entry V600E): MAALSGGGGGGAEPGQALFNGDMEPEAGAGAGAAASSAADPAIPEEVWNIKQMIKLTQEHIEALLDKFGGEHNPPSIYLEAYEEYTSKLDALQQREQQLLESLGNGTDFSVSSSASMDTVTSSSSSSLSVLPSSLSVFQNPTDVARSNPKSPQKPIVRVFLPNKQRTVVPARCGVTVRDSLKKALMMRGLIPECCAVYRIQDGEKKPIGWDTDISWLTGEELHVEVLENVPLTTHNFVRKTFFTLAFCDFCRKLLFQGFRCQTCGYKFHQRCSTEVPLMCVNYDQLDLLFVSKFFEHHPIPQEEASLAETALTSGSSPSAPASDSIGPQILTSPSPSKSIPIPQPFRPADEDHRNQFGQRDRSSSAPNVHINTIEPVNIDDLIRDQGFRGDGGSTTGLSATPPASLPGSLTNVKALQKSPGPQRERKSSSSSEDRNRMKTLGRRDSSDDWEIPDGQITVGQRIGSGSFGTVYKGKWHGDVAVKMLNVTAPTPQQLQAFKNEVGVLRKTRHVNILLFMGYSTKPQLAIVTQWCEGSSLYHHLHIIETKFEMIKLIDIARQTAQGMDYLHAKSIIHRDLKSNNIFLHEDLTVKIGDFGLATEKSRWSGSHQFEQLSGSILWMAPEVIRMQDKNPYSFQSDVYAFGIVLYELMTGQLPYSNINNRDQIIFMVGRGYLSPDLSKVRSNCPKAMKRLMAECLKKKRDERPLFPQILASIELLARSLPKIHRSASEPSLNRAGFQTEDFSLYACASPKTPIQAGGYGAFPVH

[26] = system: HOP-92; assay: Antiproliferative activity against human HOP-92 cells assessed as reduction in cell growth; format: functional; in short: as §2
[27] = system: SNB-75; assay: Antiproliferative activity against human SNB-75 cells assessed as total growth inhibition; format: functional; in short: as §2
[28] = system: SK-MEL-5; assay: Antiproliferative activity against human SK-MEL-5 cells assessed as reduction in cell growth; format: functional; in short: as §2
[29] = species: Homo sapiens; assay: Inhibition of ABL […] mutant (unknown origin) at 10 uM using […] as substrate incubated for 40 mins in presence of [gamma33P]ATP by scintillation counting based hotspot kinase assay relative to control
[30] = Antiproliferative activity against human Panel NCI-58 (58 Carcinoma cell lines) assessed as reduction in mean cell growth at 10 uM; format: functional; set-up: scale not given: the % may be the effect or the level left
In short: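 NCI 58-cell-line screen covering leukemia, NSCLC, colon, CNS, melanoma, ovarian, renal, prostate and breast lines. Compounds given once at […] (micromolar per the line). Percent inhibition taken as 100 minus growth percent. Panel line reports the mean over all 58 lines.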

[31] = system: HOP-92; assay: Antiproliferative activity against human HOP-92 cells assessed as total growth inhibition; format: functional; in short: as §2
[32] = system: PC-3; assay: Antiproliferative activity against human PC-3 cells assessed as total growth inhibition; format: functional; in short: as §2
[33] = target: RAF proto-oncogene serine/threonine-protein kinase (Homo sapiens, UniProt P04049); assay: Inhibition of RAF1 (unknown origin) at 10 uM using […] as substrate incubated for 40 mins in presence of [gamma33P]ATP by scintillation counting based hotspot kinase assay relative to control
Chain of RAF proto-oncogene serine/threonine-protein kinase (P04049 whole entry): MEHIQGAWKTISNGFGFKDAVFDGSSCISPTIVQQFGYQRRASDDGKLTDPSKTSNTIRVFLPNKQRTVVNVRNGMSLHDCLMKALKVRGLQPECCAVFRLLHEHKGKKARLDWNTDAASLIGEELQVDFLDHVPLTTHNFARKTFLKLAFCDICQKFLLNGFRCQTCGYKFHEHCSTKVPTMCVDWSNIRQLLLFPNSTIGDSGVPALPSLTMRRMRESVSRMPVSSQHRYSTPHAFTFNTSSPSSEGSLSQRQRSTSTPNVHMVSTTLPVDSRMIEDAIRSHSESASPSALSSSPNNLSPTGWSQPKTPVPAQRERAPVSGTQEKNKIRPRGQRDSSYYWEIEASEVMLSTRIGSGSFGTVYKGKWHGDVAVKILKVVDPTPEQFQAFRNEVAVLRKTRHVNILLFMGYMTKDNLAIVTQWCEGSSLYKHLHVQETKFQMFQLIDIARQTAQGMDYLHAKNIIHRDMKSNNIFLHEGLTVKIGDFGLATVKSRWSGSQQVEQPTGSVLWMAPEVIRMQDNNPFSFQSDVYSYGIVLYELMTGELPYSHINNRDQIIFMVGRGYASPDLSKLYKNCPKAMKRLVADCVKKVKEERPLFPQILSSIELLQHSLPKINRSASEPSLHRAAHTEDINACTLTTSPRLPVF

[34] = system: SK-MEL-5; assay: Antiproliferative activity against human SK-MEL-5 cells assessed as total growth inhibition; format: functional; in short: as §2
[35] = system: SK-MEL-5; assay: Cytotoxicity against human SK-MEL-5 cells; format: functional; in short: as §1
[36] = system: RXF 393; assay: Cytotoxicity against human RXF 393 cells; format: functional; in short: as §1
[37] = system: NCI/ADR-RES; assay: Antiproliferative activity against human NCI/ADR-RES cells assessed as reduction in cell growth; format: functional; in short: as §2
[38] = system: COLO 205; assay: Cytotoxicity against human COLO 205 cells; format: functional; in short: as §1
[39] = system: MDA-MB-468; assay: Antiproliferative activity against human MDA-MB-468 cells assessed as total growth inhibition; format: functional; in short: as §2
[40] = system: HCT-15; assay: Antiproliferative activity against human HCT-15 cells assessed as reduction in cell growth; format: functional; in short: as §2
[41] = target: Epidermal growth factor receptor (Homo sapiens) (UniProt P00533); assay: Inhibition of EGFR (unknown origin) at 10 uM using […] as substrate incubated for 40 mins in presence of [gamma33P]ATP by scintillation counting based hotspot kinase assay relative to control
Chain of Epidermal growth factor receptor (Homo sapiens) (P00533 whole entry): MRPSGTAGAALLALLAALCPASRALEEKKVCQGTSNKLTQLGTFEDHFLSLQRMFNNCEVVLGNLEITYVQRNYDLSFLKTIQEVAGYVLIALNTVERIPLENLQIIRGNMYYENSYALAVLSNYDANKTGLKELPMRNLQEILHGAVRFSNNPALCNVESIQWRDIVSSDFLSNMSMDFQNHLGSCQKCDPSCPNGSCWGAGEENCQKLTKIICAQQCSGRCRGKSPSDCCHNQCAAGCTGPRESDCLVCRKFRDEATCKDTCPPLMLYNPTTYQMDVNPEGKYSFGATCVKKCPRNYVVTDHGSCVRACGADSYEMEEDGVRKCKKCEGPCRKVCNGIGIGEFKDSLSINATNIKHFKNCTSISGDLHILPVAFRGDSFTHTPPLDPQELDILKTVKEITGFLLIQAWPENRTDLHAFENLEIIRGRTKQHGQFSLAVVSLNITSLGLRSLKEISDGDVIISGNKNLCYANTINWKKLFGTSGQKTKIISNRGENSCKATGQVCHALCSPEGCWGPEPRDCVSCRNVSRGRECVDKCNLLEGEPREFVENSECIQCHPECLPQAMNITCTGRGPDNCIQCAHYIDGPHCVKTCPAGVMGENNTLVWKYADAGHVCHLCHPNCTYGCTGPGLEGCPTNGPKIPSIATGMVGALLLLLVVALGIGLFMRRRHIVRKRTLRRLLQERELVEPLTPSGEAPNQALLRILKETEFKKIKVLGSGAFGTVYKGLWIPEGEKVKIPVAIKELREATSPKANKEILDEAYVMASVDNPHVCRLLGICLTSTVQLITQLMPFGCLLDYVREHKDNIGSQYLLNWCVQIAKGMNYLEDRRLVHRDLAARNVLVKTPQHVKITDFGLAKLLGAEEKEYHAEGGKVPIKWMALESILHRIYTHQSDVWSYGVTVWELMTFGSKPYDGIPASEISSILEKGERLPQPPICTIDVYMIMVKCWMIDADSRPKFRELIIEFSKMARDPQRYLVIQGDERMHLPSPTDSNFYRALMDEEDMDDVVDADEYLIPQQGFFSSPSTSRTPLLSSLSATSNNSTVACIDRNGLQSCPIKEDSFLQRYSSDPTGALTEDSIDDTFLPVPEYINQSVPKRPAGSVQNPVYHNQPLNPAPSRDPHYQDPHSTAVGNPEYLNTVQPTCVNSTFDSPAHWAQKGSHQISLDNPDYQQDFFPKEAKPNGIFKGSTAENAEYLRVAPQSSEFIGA

[42] = target: Serine/threonine-protein kinase B-raf (Homo sapiens) (UniProt P15056); assay: Inhibition of B-RAF (unknown origin) at 10 uM using […] as substrate incubated for 40 mins in presence of [gamma33P]ATP by scintillation counting based hotspot kinase assay relative to control
Chain of Serine/threonine-protein kinase B-raf (Homo sapiens) (P15056 whole entry): as the sequence (P15056 whole entry V600E) above, with E600V counted along it

[43] = system: HOP-92; assay: Cytotoxicity against human HOP-92 cells; format: functional; in short: as §1
[44] = system: PC-3; assay: Cytotoxicity against human PC-3 cells; format: functional; in short: as §1
[45] = system: NCI/ADR-RES; assay: Cytotoxicity against human NCI/ADR-RES cells; format: functional; in short: as §1
[46] = target: Tyrosine-protein kinase ABL1 (Homo sapiens) (UniProt P00519); assay: Inhibition of ABL (unknown origin) at 10 uM using […] as substrate incubated for 40 mins in presence of [gamma33P]ATP by scintillation counting based hotspot kinase assay relative to control
Chain of Tyrosine-protein kinase ABL1 (Homo sapiens) (P00519 whole entry): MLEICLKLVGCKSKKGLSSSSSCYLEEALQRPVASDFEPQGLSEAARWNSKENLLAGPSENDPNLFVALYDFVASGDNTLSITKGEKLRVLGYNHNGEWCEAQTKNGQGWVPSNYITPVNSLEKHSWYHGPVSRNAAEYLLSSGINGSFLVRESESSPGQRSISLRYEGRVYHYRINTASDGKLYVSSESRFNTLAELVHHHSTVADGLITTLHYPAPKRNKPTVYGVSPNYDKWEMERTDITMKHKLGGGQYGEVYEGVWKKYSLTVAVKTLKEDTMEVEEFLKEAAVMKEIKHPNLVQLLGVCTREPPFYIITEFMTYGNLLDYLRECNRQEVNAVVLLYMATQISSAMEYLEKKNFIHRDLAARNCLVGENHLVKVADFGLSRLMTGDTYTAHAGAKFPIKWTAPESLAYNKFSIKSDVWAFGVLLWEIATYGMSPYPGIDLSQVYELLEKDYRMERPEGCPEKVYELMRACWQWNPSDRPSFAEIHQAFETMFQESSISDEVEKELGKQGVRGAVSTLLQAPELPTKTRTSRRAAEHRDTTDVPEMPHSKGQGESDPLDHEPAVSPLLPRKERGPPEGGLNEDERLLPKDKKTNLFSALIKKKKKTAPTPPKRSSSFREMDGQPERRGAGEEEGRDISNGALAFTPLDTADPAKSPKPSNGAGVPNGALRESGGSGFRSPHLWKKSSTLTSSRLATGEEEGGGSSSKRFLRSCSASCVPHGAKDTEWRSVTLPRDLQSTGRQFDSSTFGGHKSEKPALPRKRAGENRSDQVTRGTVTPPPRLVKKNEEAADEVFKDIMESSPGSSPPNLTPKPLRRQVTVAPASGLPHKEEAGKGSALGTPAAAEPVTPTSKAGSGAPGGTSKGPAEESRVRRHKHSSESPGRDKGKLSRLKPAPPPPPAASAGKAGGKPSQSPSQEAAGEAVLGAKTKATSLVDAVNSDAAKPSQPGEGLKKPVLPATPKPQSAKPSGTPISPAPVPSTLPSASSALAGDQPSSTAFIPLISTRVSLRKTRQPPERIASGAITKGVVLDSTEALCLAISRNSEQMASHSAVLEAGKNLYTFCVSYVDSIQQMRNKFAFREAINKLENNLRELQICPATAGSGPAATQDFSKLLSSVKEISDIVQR

[47] = target: Mitogen-activated protein kinase 14 (Homo sapiens) (UniProt Q16539); assay: Inhibition of MAPK14 (p38 alpha) (unknown origin) at 10 uM using […] as substrate incubated for 40 mins in presence of [gamma33P]ATP by scintillation counting based hotspot kinase assay relative to control
Chain of Mitogen-activated protein kinase 14 (Homo sapiens) (Q16539 whole entry): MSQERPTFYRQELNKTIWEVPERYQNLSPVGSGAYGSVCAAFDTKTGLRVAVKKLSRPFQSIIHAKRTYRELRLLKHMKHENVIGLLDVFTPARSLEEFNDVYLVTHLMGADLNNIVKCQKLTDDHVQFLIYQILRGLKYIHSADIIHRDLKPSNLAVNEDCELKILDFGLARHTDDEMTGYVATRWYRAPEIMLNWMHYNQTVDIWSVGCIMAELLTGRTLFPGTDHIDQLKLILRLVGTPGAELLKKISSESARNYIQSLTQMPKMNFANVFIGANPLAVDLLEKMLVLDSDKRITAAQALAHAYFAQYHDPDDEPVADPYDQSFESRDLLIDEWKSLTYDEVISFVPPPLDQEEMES

In the case of `CNC(=O)c1cc(Oc2ccc(NC(=O)Nc3ccc(Cl)c(C(F)(F)F)c3)cc2)ccn1` [SORAFENIB], the CC50 [1] is reported as 50.1 µM, the TGI [2] is reported as 5.01 µM and the GI50 [3] is reported as 3.16 µM. It also gave a CC50 [4] of 100 µM, a GI50 [5] of 2.94 µM and a GI50 [6] of 1.87 µM. The TGI [7] was 15.8 µM, the CC50 [8] was 50.1 µM and the GI50 [9] was 2.43 µM. It also gave a GI50 [10] of 3.16 µM, a GI50 [11] of 2.51 µM and a TGI [12] of 10 µM. For the same molecule, the GI50 [13] was 1.99 µM, the GI50 [14] was 2.58 µM and the GI50 [15] was 1.99 µM. For the same molecule, the TGI [16] was 10 µM, the GI50 [17] was 2.33 µM and the GI50 [18] was 1.99 µM. For the same molecule, the GI50 [19] was 2.25 µM, the GI50 [20] was 2.19 µM and the GI50 [21] was 2.88 µM. The CC50 [22] was 7.94 µM, the TGI [23] was 100 µM and the GI50 [24] was 2.17 µM.
Molecule `COc1cccc(-c2nn(-c3ccccc3)cc2-c2ccnc(NCCNC(=O)Nc3cccc(C(F)(F)F)c3)c2)c1` has an inhibition [25] of 36.2%, a GI50 [26] of 1.46 µM and a TGI [27] of 100 µM. The CC50 [1] was 100 µM, the TGI [2] was 3.34 µM and the GI50 [3] was 2.13 µM. It also gave a GI50 [28] of 1.73 µM, a CC50 [4] of 100 µM and a GI50 [5] of 2.14 µM. For the same molecule, the inhibition [29] was 2.92%, the GI50 [6] was 1.91 µM and the Activity [30] was >80%. For the same molecule, the TGI [31] was 7.65 µM, the TGI [7] was 5.75 µM and the GI50 [9] was 2.04 µM. For the same molecule, the TGI [32] was 15.7 µM, the GI50 [10] was 1.62 µM and the GI50 [11] was 1.53 µM. The TGI [12] was 4.7 µM, the GI50 [13] was 1.88 µM and the inhibition [33] was 45.1%. It also gave a GI50 [14] of 3.09 µM, a TGI [34] of 3.55 µM and a GI50 [15] of 1.7 µM. For the same molecule, the LC50 [35] was 7.82 µM, the LC50 [36] was 25 µM and the TGI [16] was 4.63 µM. For the same molecule, the GI50 [17] was 2.07 µM, the GI50 [18] was 2.02 µM and the GI50 [37] was 2.22 µM. For the same molecule, the LC50 (lethal concentration 50%) [38] was 6.95 µM, the GI50 [19] was 2.03 µM and the GI50 [20] was 1.98 µM. For the same molecule, the GI50 [21] was 2.54 µM, the CC50 [22] was 100 µM and the TGI [39] was 3.5 µM. For the same molecule, the GI50 [40] was 1.7 µM, the TGI [23] was 100 µM and the inhibition [41] was -2.09%. The inhibition [42] was 14%, the LC50 [43] was 100 µM and the LC50 [44] was 100 µM. For the same molecule, the LC50 [45] was 100 µM, the GI50 [24] was 2.23 µM and the inhibition [46] was 13.4%.
For `O=C(NCCCNc1cc(-c2cn(-c3ccccc3)nc2-c2cccc(O)c2)ccn1)c1ccccc1`, the inhibition [25] was 34.4%, the GI50 [26] was 1.7 µM and the TGI [27] was 46.9 µM. The CC50 [1] was 100 µM, the TGI [2] was 3.67 µM and the GI50 [3] was 0.75 µM. For the same molecule, the GI50 [28] was 1.49 µM, the CC50 [4] was 100 µM and the GI50 [5] was 3.63 µM. The inhibition [29] was 9.61%, the GI50 [6] was 2.3 µM and the Activity [30] was >80%. For the same molecule, the TGI [31] was 24.5 µM, the TGI [7] was 9.79 µM and the GI50 [9] was 1.62 µM. It also gave a TGI [32] of 15.2 µM, a GI50 [10] of 1.68 µM and a GI50 [11] of 1.97 µM. The inhibition [47] was 74.5%, the TGI [12] was 5.12 µM and the GI50 [13] was 1.71 µM. The inhibition [33] was 39.6%, the GI50 [14] was 3.69 µM and the TGI [34] was 3.12 µM. For the same molecule, the GI50 [15] was 1.38 µM, the LC50 [35] was 6.54 µM and the LC50 [36] was 100 µM. For the same molecule, the TGI [16] was 6.2 µM, the GI50 [17] was 3.6 µM and the GI50 [18] was 2.1 µM. The GI50 [37] was 2.67 µM, the LC50 (lethal concentration 50%) [38] was 7.88 µM and the GI50 [19] was 3.4 µM. The GI50 [20] was 2.3 µM, the GI50 [21] was 4.17 µM and the CC50 [22] was 100 µM. For the same molecule, the TGI [39] was 3.36 µM, the GI50 [40] was 1.51 µM and the inhibition [41] was 3.72%. The inhibition [42] was 10.8%, the LC50 [43] was 100 µM and the LC50 [44] was 100 µM. For the same molecule, the LC50 [45] was 100 µM, the GI50 [24] was 2.13 µM and the inhibition [46] was 16%.
